# Test results published in ChEMBL document CHEMBL1145189, “Synthesis and evaluation of S-acyl-2-thioethyl esters of modified nucleoside 5'-monophosphates as inhibitors of hepatitis C virus RNA replication” (J Med Chem, 2005).
# Values joined by “and” are separate entries in the source; they are usually repeats but may differ in a detail not shown here. Equal values may be shown once.
# How the values were obtained:
# [1] = Effective concentration against hepatitis C virus RNA replication in a subgenomic bicistronic replicon in HBI10A cells; type: functional, cell-based; conditions: Homo sapiens
# Outline: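 Stable Huh-7-derived HBI10A hepatoma line carrying a subgenomic bicistronic HCV replicon. Compound incubated with cells for 24 h. Relative replicon RNA then quantified by in situ ribonuclease protection assay.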
# [2] = Cytotoxic concentration of compound in human HBI10A cells infected with hepatitis C virus in MTS assay; type: functional
# Outline: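 MTS cytotoxicity run on samples parallel to the replicon assay, at the same time (24 h compound exposure). Cells plated at 2.0 × 10⁴/well and compound added next day at 2× in medium. Incubation at 37 °C, 5% CO₂. MTS reagent added for 1 h, then absorbance read at 490 nm.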
# CHO [3] = assay: Percent of CHO cells with chromosomal aberrations were determined at 600 uM compound after 20 hr of treatment (harvested at 20h of treatment); type: functional, Cricetulus griseus
# Outline: (§1)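 CHO (clone WBL) monolayers treated for 20 h without S-9, with DMSO stock diluted 100-fold into medium. Harvest at 20, 30 or 42 h after dosing; colcemid added 1–2 h before harvest for metaphase arrest. Cells fixed, and 200 cells scored per point for % aberrant cells. Points not scored where toxicity prevented it. Comparison against concurrent controls.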
# CHO [4] = assay: Percent of CHO cells with chromosomal aberrations were determined at 600 uM compound after 20 hr of treatment (harvested at 30h of treatment); type: functional, Cricetulus griseus; outline: as §1
# CHO [5] = assay: Effect of compound (800 uM) on growth of CHO cells measured as population doublings from the beginning of the experiment as percent of controls after 20 hr of treatment (harvested at 42h of treatment); type: functional, Cricetulus griseus
# Outline: (§2)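 Exponentially growing CHO (clone WBL) monolayers treated for 20 h without S-9. DMSO stock diluted 100-fold into medium, giving 1% v/v DMSO as vehicle control. Cultures harvested at 20, 30 or 42 h after dosing. Growth expressed as population doublings from start of experiment as a percentage of controls.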
# CHO [6] = assay: Percent of CHO cells with chromosomal aberrations were determined at 650 uM compound after 20 hr of treatment (harvested at 30h of treatment); type: functional, Cricetulus griseus; outline: as §1
# Huh-7 [7] = assay: Average intracellular Metabolism was measured in human Huh-7 cells after 3 h of incubation; type: functional
# Outline: (§3)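 Radiolabeled 5-[³H] compound at 2 µM incubated with Huh-7 (passage 27) or HBI10A (passage 15) cells for 3 or 23 h. Cells extracted and analysed by ion pair reverse-phase HPLC. Triphosphate reported as pmol/million cells, with major metabolic byproducts noted. Averages of at least three separate experiments.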
# CHO [8] = assay: Percent of CHO cells with chromosomal aberrations were determined at 800 uM compound after 20 hr of treatment (harvested at 20h of treatment); Not scored because of toxicity; type: functional, cell-based; conditions: Cricetulus griseus; outline: as §1
# CHO [9] = assay: Percent of CHO cells with chromosomal aberrations were determined at 550 uM compound after 20 hr of treatment (harvested at 30h of treatment); type: functional, Cricetulus griseus; outline: as §1
# CHO [10] = assay: Percent of CHO cells with chromosomal aberrations were determined at 800 uM compound after 20 hr of treatment (harvested at 30h of treatment); Not scored because of toxicity; type: functional, cell-based; conditions: Cricetulus griseus; outline: as §1
# CHO [11] = assay: Percent of CHO cells with chromosomal aberrations were determined at 700 uM compound after 20 hr of treatment (harvested at 42h of treatment); type: functional, Cricetulus griseus; outline: as §1
# CHO [12] = assay: Percent of CHO cells with chromosomal aberrations were determined at 700 uM compound after 20 hr of treatment (harvested at 20h of treatment); Not scored because of toxicity; type: functional, cell-based; conditions: Cricetulus griseus; outline: as §1
# [13] = Average intracellular Metabolism was measured in human HBI10A cells after 3 h of incubation; type: functional; outline: as §3
# CHO [14] = assay: Effect of compound (800 uM) on growth of CHO cells measured as population doublings from the beginning of the experiment as percent of controls after 20 hr of treatment (harvested at 20h of treatment); type: functional, Cricetulus griseus; outline: as §2
# CHO [15] = assay: Effect of compound (650 uM) on growth of CHO cells measured as population doublings from the beginning of the experiment as percent of controls after 20 hr of treatment (harvested at 42h of treatment); type: functional, Cricetulus griseus; outline: as §2
# CHO [16] = assay: Effect of compound (600 uM) on growth of CHO cells measured as population doublings from the beginning of the experiment as percent of controls after 20 hr of treatment (harvested at 20h of treatment); type: functional, Cricetulus griseus; outline: as §2
# CHO [17] = assay: Percent of CHO cells with chromosomal aberrations were determined at 650 uM compound after 20 hr of treatment (harvested at 20h of treatment); Not scored because of toxicity; type: functional, cell-based; conditions: Cricetulus griseus; outline: as §1
# CHO [18] = assay: Effect of compound (650 uM) on growth of CHO cells measured as population doublings from the beginning of the experiment as percent of controls after 20 hr of treatment (harvested at 30h of treatment); type: functional, Cricetulus griseus; outline: as §2
# CHO [19] = assay: Percent of CHO cells with chromosomal aberrations were determined at 700 uM compound after 20 h of treatment (harvested at 30h of treatment); Not scored because of toxicity; type: functional, cell-based; conditions: Cricetulus griseus; outline: as §1
# CHO [20] = assay: Effect of compound (600 uM) on growth of CHO cells measured as population doublings from the beginning of the experiment as percent of controls after 20 hr of treatment (harvested at 42h of treatment); type: functional, Cricetulus griseus; outline: as §2
# CHO [21] = assay: Effect of compound (700 uM) on growth of CHO cells measured as population doublings from the beginning of the experiment as percent of controls after 20 hr of treatment (harvested at 20h of treatment); type: functional, Cricetulus griseus; outline: as §2
# Huh-7 [22] = assay: Average intracellular Metabolism was measured in human Huh-7 cells after 23 hr of incubation; type: functional; outline: as §3
# [23] = Average intracellular Metabolism was measured in human HBI10A cells after 23 hr of incubation; type: functional; outline: as §3
# CHO [24] = assay: Percent of CHO cells with chromosomal aberrations were determined at 600 uM compound after 20 hr of treatment (harvested at 42h of treatment); type: functional, Cricetulus griseus; outline: as §1
# CHO [25] = assay: Percent of CHO cells with chromosomal aberrations were determined at 550 uM compound after 20 hr of treatment (harvested at 20h of treatment); type: functional, Cricetulus griseus; outline: as §1
# CHO [26] = assay: Percent of CHO cells with chromosomal aberrations were determined at 800 uM compound after 20 hr of treatment (harvested at 42h of treatment); Not scored because of toxicity; type: functional, cell-based; conditions: Cricetulus griseus; outline: as §1
# CHO [27] = assay: Effect of compound (550 uM) on growth of CHO cells measured as population doublings from the beginning of the experiment as percent of controls after 20 hr of treatment (harvested at 20h of treatment); type: functional, Cricetulus griseus; outline: as §2
# CHO [28] = assay: Effect of compound (550 uM) on growth of CHO cells measured as population doublings from the beginning of the experiment as percent of controls after 20 hr of treatment (harvested at 30h of treatment); type: functional, Cricetulus griseus; outline: as §2
# CHO [29] = assay: Effect of compound (700 uM) on growth of CHO cells measured as population doublings from the beginning of the experiment as percent of controls after 20 h of treatment (harvested at 30h of treatment); type: functional, Cricetulus griseus; outline: as §2
# CHO [30] = assay: Effect of compound (700 uM) on growth of CHO cells measured as population doublings from the beginning of the experiment as percent of controls after 20 hr of treatment (harvested at 42h of treatment); type: functional, Cricetulus griseus; outline: as §2
# CHO [31] = assay: Effect of compound (550 uM) on growth of CHO cells measured as population doublings from the beginning of the experiment as percent of controls after 20 hr of treatment (harvested at 42h of treatment); type: functional, Cricetulus griseus; outline: as §2
# CHO [32] = assay: Effect of compound (650 uM) on growth of CHO cells measured as population doublings from the beginning of the experiment as percent of controls after 20 hr of treatment (harvested at 20h of treatment); type: functional, Cricetulus griseus; outline: as §2
# CHO [33] = assay: Effect of compound (600 uM) on growth of CHO cells measured as population doublings from the beginning of the experiment as percent of controls after 20 hr of treatment (harvested at 30h of treatment); type: functional, Cricetulus griseus; outline: as §2
# CHO [34] = assay: Effect of compound (800 uM) on growth of CHO cells measured as population doublings from the beginning of the experiment as percent of controls after 20 hr of treatment (harvested at 30h of treatment); type: functional, Cricetulus griseus; outline: as §2
# [35] = Inhibitory concentration against hepatitis C virus NS5B-mediated RNA synthesis in HBI10A cells; type: functional, cell-based; conditions: Homo sapiens
# CHO [36] = assay: Percent of CHO cells with chromosomal aberrations were determined at 10000 uM compound after 20 hr of treatment (harvested at 20h of treatment); type: functional, Cricetulus griseus; outline: as §1
# CHO [37] = assay: Effect of compound (10000 uM) on growth of CHO cells measured as population doublings from the beginning of the experiment as percent of controls after 20 hr of treatment (harvested at 42h of treatment); type: functional, Cricetulus griseus; outline: as §2
# CHO [38] = assay: Effect of compound (10000 uM) on growth of CHO cells measured as population doublings from the beginning of the experiment as percent of controls after 20 hr of treatment (harvested at 20h of treatment); type: functional, Cricetulus griseus; outline: as §2
# CHO [39] = assay: Percent of CHO cells with chromosomal aberrations were determined at 10000 uM compound after 20 hr of treatment (harvested at 42h of treatment); type: functional, Cricetulus griseus; outline: as §1
# CHO [40] = assay: Percent of CHO cells with chromosomal aberrations were determined at 10000 uM compound after 20 hr of treatment (harvested at 30h of treatment); type: functional, Cricetulus griseus; outline: as §1
# CHO [41] = assay: Effect of compound (10000 uM) on growth of CHO cells measured as population doublings from the beginning of the experiment as percent of controls after 20 hr of treatment (harvested at 30h of treatment); type: functional, Cricetulus griseus; outline: as §2
smiles,measurement,setting,value
CC(C)(C)C(=O)SCCOP(=O)(OCCSC(=O)C(C)(C)C)OC[C@@H]1C[C@@H](O)[C@H](n2ccc3c(O)nc(N)nc32)O1,EC50,[1],7.2 µM
same,CC50,[2],> 50 µM
CO[C@@H]1[C@H](O)[C@@H](COP(=O)(OCCSC(=O)C(C)(C)C)OCCSC(=O)C(C)(C)C)O[C@H]1n1ccc(N)nc1=O,Aberrant cells,CHO [3],2%
same,Aberrant cells,CHO [4],1.5%
same,Growth,CHO [5],0%
same,Aberrant cells,CHO [6],4.5% and 3%
same,EC50,[1],3 µM
same,Activity,Huh-7 [7],7.02 pmol/million cells
same,Aberrant cells,CHO [8],Not scored
same,Aberrant cells,CHO [9],3.5%
same,Aberrant cells,CHO [10],Not scored
same,Aberrant cells,CHO [11],3.5%
same,Aberrant cells,CHO [12],Not scored
same,Activity,[13],15.9 pmol/million cells
same,Growth,CHO [14],6%
same,Growth,CHO [15],90%
same,Growth,CHO [16],51%
same,Aberrant cells,CHO [17],Not scored
same,Growth,CHO [18],46%
same,Aberrant cells,CHO [19],Not scored
same,Growth,CHO [20],88%
same,Growth,CHO [21],21%
same,Activity,Huh-7 [22],1.88 pmol/million cells
same,Activity,[23],5.8 pmol/million cells
same,Aberrant cells,CHO [24],1.5%
same,Aberrant cells,CHO [25],0%
same,Aberrant cells,CHO [26],Not scored
same,Growth,CHO [27],59%
same,Growth,CHO [28],82%
same,Growth,CHO [29],6%
same,Growth,CHO [30],47%
same,CC50,[2],> 100 µM
same,Growth,CHO [31],95%
same,Growth,CHO [32],27%
same,Growth,CHO [33],57%
same,Growth,CHO [34],0%
CO[C@@H]1[C@H](O)[C@@H](CO)O[C@H]1n1ccc(N)nc1=O,IC50,[35],3800 nM
same,EC50,[1],21 µM
same,Activity,Huh-7 [7],0.17 pmol/million cells
same,Activity,[13],0.05 pmol/million cells
same,Activity,Huh-7 [22],0.61 pmol/million cells
same,Activity,[23],0.18 pmol/million cells
same,CC50,[2],> 100 µM
CO[C@@H]1[C@H](O)[C@@H](CO)O[C@H]1n1ccc2c(O)nc(N)nc21,IC50,[35],350 nM
same,EC50,[1],> 50 µM
CO[C@@H]1[C@H](O)[C@@H](CO)O[C@H]1n1cnc2c(O)nc(N)nc21,IC50,[35],1200 nM
same,EC50,[1],> 50 µM
Nc1ccn([C@H]2CC[C@@H](CO)O2)c(=O)n1 [ZALCITABINE],Aberrant cells,CHO [36],9.5%
same,Growth,CHO [37],105%
same,Growth,CHO [38],65%
same,Aberrant cells,CHO [39],3%
same,Aberrant cells,CHO [40],8%
same,Growth,CHO [41],101%
CO[C@@H]1[C@H](O)[C@@H](COP(=O)(OCCSC(=O)C(C)(C)C)OCCSC(=O)C(C)(C)C)O[C@H]1n1ccc2c(O)nc(N)nc21,EC50,[1],> 50 µM
same,CC50,[2],> 100 µM
